{"source": "ChEMBL document CHEMBL3997808", "about": "(J Med Chem, 2017)", "key": {"[1]": {"assay": "Volume of distribution at steady state in cynomolgus monkey at 1.2 mg/kg, iv", "assay_type": "ADME, organism-based, Macaca fascicularis", "conditions": "in vivo, read-out: Vdss; call rule not given here"}, "[2]": {"assay": "Drug metabolism in human hepatocytes assessed as 5-(hydroxy(phenyl)methyl)-N-((S)-5-methyl-4-oxo-2,3,4,5-tetrahydrobenzo[b][1,4]oxazepin-3-yl)-1H-1,2,4-triazole-3-carboxamide formation at 10 uM measured up to 4 hrs", "assay_type": "ADME, cell-based, Hepatocyte", "in_short": "(§1)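 Compound at 10 μM was incubated with hepatocyte suspensions at 1 million cells/mL. Incubation ran at 37°C under 5% CO2:95% O2 for up to 4 h.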"}, "[3]": {"assay": "Fraction unbound in human blood", "assay_type": "ADME, tissue-based"}, "[4]": {"assay": "Half-life in cynomolgus monkey at 1.2 mg/kg, iv", "assay_type": "ADME, organism-based, Macaca fascicularis", "conditions": "in vivo"}, "[5]": {"assay": "Drug metabolism in rat hepatocytes assessed as glucuronide metabolite M569 formation at 10 uM measured up to 4 hrs", "assay_type": "ADME, cell-based, Hepatocyte", "in_short": "as §1"}, "[6]": {"assay": "Clearance in rat at 1.1 mg/kg, iv", "assay_type": "ADME, organism-based", "conditions": "in vivo"}, "[7]": {"assay": "Inhibition of recombinant human cytochrome P450", "assay_type": "ADME", "conditions": "recombinant enzyme"}, "[8]": {"assay": "Oral bioavailability in rat at 2.1 mg/kg", "assay_type": "ADME, organism-based", "conditions": "in vivo"}, "[9]": {"assay": "Stability in human microsomes measured up to 45 mins", "assay_type": "ADME, Microsome", "conditions": "0.75 h"}, "[10]": {"assay": "Drug metabolism in cynomolgus monkey hepatocytes assessed as glucuronide metabolite M569 formation at 10 uM measured up to 4 hrs", "assay_type": "ADME, cell-based, Macaca fascicularis, Hepatocyte", "in_short": "as §1"}, "[11]": {"assay": "Drug metabolism in cynomolgus monkey hepatocytes assessed as (S)-5-benzyl-N-(4-oxo-2,3,4,5-tetrahydrobenzo[b][1,4]oxazepin-3-yl)-1H-1,2,4-triazole-3-carboxamide formation at 10 uM measured up to 4 hrs", "assay_type": "ADME, cell-based, Macaca fascicularis, Hepatocyte", "in_short": "as §1"}, "[12]": {"target": "Voltage-gated inwardly rectifying potassium channel KCNH2 (Homo sapiens, UniProt Q12809)", "sequence (Q12809 whole entry)": "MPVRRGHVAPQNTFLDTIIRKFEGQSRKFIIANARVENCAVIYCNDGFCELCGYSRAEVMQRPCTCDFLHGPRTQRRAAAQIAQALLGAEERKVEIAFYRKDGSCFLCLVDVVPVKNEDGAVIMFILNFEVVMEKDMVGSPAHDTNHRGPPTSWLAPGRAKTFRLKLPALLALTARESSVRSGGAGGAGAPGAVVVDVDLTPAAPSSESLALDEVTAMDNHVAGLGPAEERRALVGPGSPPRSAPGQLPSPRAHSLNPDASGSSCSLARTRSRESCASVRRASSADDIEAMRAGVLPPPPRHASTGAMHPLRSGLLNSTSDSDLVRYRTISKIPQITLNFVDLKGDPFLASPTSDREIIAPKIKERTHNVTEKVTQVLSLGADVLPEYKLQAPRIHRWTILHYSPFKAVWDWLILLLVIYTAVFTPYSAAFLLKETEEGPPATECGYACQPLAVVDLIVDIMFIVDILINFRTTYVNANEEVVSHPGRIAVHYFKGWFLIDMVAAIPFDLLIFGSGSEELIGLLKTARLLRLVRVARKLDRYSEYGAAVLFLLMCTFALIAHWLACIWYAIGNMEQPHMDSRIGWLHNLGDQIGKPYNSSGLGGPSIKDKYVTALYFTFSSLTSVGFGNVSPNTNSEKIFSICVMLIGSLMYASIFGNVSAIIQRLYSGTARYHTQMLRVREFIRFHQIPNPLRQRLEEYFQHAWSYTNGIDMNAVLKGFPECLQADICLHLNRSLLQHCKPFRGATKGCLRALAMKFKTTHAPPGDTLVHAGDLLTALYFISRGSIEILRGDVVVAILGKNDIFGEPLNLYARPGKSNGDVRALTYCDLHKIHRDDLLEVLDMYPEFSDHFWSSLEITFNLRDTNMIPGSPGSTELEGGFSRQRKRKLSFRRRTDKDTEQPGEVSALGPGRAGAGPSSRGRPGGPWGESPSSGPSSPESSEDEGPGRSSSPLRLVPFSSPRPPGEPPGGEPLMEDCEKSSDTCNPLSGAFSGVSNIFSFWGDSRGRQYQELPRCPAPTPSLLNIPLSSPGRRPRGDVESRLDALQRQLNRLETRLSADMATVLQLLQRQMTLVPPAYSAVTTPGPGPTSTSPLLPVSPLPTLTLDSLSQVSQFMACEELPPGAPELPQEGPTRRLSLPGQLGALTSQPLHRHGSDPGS", "assay": "Inhibition of human ERG expressed in HEK293 cells", "assay_type": "cell-based"}, "[13]": {"assay": "Drug metabolism in cynomolgus monkey hepatocytes assessed as glucuronide metabolite M553 formation at 10 uM measured up to 4 hrs", "assay_type": "ADME, cell-based, Macaca fascicularis, Hepatocyte", "in_short": "as §1"}, "[14]": {"target": "T1, Receptor-interacting serine/threonine-protein kinase 1 (Mus musculus, UniProt Q60855)", "T1 sequence (Q60855 whole entry)": "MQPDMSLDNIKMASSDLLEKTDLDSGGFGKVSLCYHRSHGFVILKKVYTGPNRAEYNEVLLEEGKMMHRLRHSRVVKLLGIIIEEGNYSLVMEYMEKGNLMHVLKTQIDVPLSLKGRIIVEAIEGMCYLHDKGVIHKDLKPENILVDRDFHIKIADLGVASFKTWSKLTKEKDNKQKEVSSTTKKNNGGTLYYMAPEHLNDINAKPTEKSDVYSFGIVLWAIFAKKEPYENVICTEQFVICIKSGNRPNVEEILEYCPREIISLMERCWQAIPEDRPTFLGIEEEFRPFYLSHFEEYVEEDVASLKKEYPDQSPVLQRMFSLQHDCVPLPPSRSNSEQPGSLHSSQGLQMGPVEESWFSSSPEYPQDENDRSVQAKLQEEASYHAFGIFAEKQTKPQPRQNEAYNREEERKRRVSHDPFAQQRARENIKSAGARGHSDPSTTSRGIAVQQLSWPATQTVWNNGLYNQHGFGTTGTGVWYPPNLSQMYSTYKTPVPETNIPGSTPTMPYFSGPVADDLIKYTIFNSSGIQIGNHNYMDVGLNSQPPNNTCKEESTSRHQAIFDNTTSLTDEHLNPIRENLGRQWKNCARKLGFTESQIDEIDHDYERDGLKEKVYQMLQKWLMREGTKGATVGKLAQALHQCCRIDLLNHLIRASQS", "assay": "Displacement of (14-(2-{[3-({2-{[4-(cyanomethyl)phenyl]amino}-6-[(5-cyclopropyl-1H-pyrazol-3-yl)-amino]-4-pyrimidinyl}amino)propyl]amino}-2-oxoethyl)-16,16,18,18-tetramethyl-6,7,7a,8a,9,10,16,18-octahydrobenzo[2'',3'']indolizino-[8'',7'':5',6']pyrano[3',2':3,4]pyrido[1,2-a]indol-5-ium-2-sulfonate from mouse RIP1 (1 to 378 residues) expressed in baculovirus infected insect cells measured for 50 mins by fluorescence polarization assay", "in_short": "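Competitive FP binding assay in which test compounds displace a fluorescently labeled ATP-competitive ligand from RIP1.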"}, "[15]": {"assay": "Drug metabolism in cynomolgus monkey hepatocytes assessed as (S)-3-amino-5-methyl-2,3-dihydrobenzo[b][1,4]oxazepin-4(5H)-one formation at 10 uM measured up to 4 hrs", "assay_type": "ADME, cell-based, Macaca fascicularis, Hepatocyte", "in_short": "as §1"}, "[16]": {"assay": "Drug metabolism in cynomolgus monkey hepatocytes assessed as 5-(hydroxy(phenyl)methyl)-N-((S)-5-methyl-4-oxo-2,3,4,5-tetrahydrobenzo[b][1,4]oxazepin-3-yl)-1H-1,2,4-triazole-3-carboxamide formation at 10 uM measured up to 4 hrs", "assay_type": "ADME, cell-based, Macaca fascicularis, Hepatocyte", "in_short": "as §1"}, "[17]": {"assay": "Cmax in rat at 2.1 mg/kg, po", "assay_type": "ADME, organism-based", "parameters": "dose 2.1 mg/kg, route oral", "conditions": "in vivo"}, "[18]": {"assay": "AUC in rat at 2.1 mg/kg, po", "assay_type": "ADME, organism-based", "conditions": "in vivo"}, "[19]": {"assay": "Volume of distribution at steady state in rat at 1.1 mg/kg, iv", "assay_type": "ADME, organism-based", "conditions": "in vivo, read-out: Vdss"}, "[20]": {"assay": "Clearance in cynomolgus monkey at 1.2 mg/kg, iv", "assay_type": "ADME, organism-based, Macaca fascicularis", "conditions": "in vivo"}, "[21]": {"assay": "Half-life in rat at 1.1 mg/kg, iv", "assay_type": "ADME, organism-based", "conditions": "in vivo"}, "[22]": {"assay": "Stability in cynomolgus monkey microsomes measured up to 45 mins", "assay_type": "ADME, Macaca fascicularis, Microsome", "conditions": "0.75 h"}, "Cynomolgus monkey": {"system": "Cynomolgus monkey", "assay": "Toxicity in cynomolgus monkey at 2 to 1000 mg/kg, po after 1 month", "assay_type": "organism-based, Macaca fascicularis", "conditions": "in vivo, 730.5 h"}, "[23]": {"assay": "Solubility of the compound in FaSSIF", "assay_type": "physicochemical"}, "[24]": {"assay": "Drug metabolism in human hepatocytes assessed as (S)-5-benzyl-N-(4-oxo-2,3,4,5-tetrahydrobenzo[b][1,4]oxazepin-3-yl)-1H-1,2,4-triazole-3-carboxamide formation at 10 uM measured up to 4 hrs", "assay_type": "ADME, cell-based, Hepatocyte", "in_short": "as §1"}, "[25]": {"assay": "AUC (0 to infinity) in rat at 2 mg/kg, po", "assay_type": "ADME, organism-based", "parameters": "dose 2 mg/kg, route oral, time infinity", "conditions": "in vivo"}, "Brain": {"system": "Brain", "assay": "Drug uptake in Han Wistar rat brain at 2 mg/kg, iv administered as 4 hrs infusion", "assay_type": "ADME, organism-based", "conditions": "in vivo", "in_short": "(§2)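 Rats received a 4 h iv infusion, after which terminal tissue samples were collected. Parent drug concentrations were measured in each tissue and compared with blood levels.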"}, "[26]": {"assay": "Kinetic solubility in phosphate buffer saline at pH 7.4 by chemiluminescence nitrogen detection method", "assay_type": "physicochemical", "conditions": "phosphate buffered saline, read-out: Kinetic_solubility", "in_short": "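Kinetic aqueous solubility measured by chemiluminescent nitrogen detection (CLND) in phosphate-buffered saline pH 7.4. The solution was prepared from a DMSO stock of the inhibitor.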"}, "Heart": {"system": "Heart", "assay": "Drug uptake in Han Wistar rat heart at 2 mg/kg, iv administered as 4 hrs infusion", "assay_type": "ADME, organism-based", "conditions": "in vivo", "in_short": "as §2"}}, "note": "pIC50: −log10 of the molar value."}
{"compound": "CN1C(=O)[C@@H](NC(=O)c2nnc(Cc3ccccc3)[nH]2)COc2ccccc21", "note": "[GSK2982772]", "values": [{"measurement": "Vd", "setting": "[1]", "value": 2.2, "unit": "L/kg"}, {"measurement": "Drug metabolism", "setting": "[2]", "value": "Metabolite_Detected"}, {"measurement": "fraction unbound", "setting": "[3]", "value": 0.074}, {"measurement": "half-life", "setting": "[4]", "value": 6.5, "unit": "h"}, {"measurement": "Drug metabolism", "setting": "[5]", "value": "Metabolite_Detected"}, {"measurement": "clearance", "setting": "[6]", "value": 17, "unit": "mL/min/kg"}, {"measurement": "inhibition (INH)", "setting": "[7]", "value": "Not Active"}, {"measurement": "bioavailability", "setting": "[8]", "value": 110, "unit": "%"}, {"measurement": "Stability", "setting": "[9]", "value": "Stable"}, {"measurement": "Drug metabolism", "setting": "[10]", "value": "Metabolite_Detected"}, {"measurement": "Drug metabolism", "setting": "[11]", "value": "Metabolite_Detected"}, {"measurement": "pIC50", "setting": "[12]", "value": 3.71}, {"measurement": "Drug metabolism", "setting": "[13]", "value": "Metabolite_Detected"}, {"measurement": "pIC50", "setting": "[14]", "value": 5.60}, {"measurement": "Drug metabolism", "setting": "[15]", "value": "Metabolite_Detected"}, {"measurement": "Drug metabolism", "setting": "[16]", "value": "Metabolite_Detected"}, {"measurement": "Cmax", "setting": "[17]", "value": 810, "unit": "ng/mL"}, {"measurement": "AUC", "setting": "[18]", "value": 2300, "unit": "ng·h/mL"}, {"measurement": "Vd", "setting": "[19]", "value": 2.7, "unit": "L/kg"}, {"measurement": "clearance", "setting": "[20]", "value": 10, "unit": "mL/min/kg"}, {"measurement": "half-life", "setting": "[21]", "value": 3.9, "unit": "h"}, {"measurement": "Stability", "setting": "[22]", "value": "Stable"}, {"measurement": "Activity", "setting": "Cynomolgus monkey", "value": "Non-Toxic"}, {"measurement": "solubility", "setting": "[23]", "value": 230, "unit": "µg/mL"}, {"measurement": "Drug metabolism", "setting": "[24]", "value": "Metabolite_Detected"}, {"measurement": "AUC(0-inf)", "setting": "[25]", "value": 2300, "unit": "ng·h/mL"}, {"measurement": "Drug uptake", "setting": "Brain", "value": 4, "unit": "%"}, {"measurement": "solubility kinetic", "setting": "[26]", "value": 100, "unit": "µg/mL"}, {"measurement": "Drug uptake", "setting": "Heart", "value": "Active"}]}
